# According to ChEMBL document CHEMBL1147665, “Design, synthesis, and biological evaluation of 4-alkyliden-beta lactams: new products with promising antibiotic activity against resistant bacteria” (J Med Chem, 2006):
# Legend:
# Format in all cases: functional
# [1] = system: Enterococcus; experiment: Antibacterial activity against Enterococcus spp
# Method in brief: (§1)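 Broth microdilution MIC per CLSI guidelines in Mueller-Hinton broth: serial 2-fold dilutions, inoculum 5 × 10⁵ CFU/mL in equal volume, 35 °C for 16-20 h. MIC = lowest concentration with no visible turbidity. Recent clinical isolates (43 total, Gram-positive and Gram-negative); values given as MIC ranges, MIC₅₀ and MIC₉₀ per species.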
# [2] = system: Streptococcus pneumoniae; experiment: Antibacterial activity against Streptococcus pneumoniae; method in brief: as §1
# [3] = system: Haemophilus influenzae; experiment: Antibacterial activity against Haemophilus influenzae; method in brief: as §1
# [4] = system: Staphylococcus epidermidis; experiment: Antibacterial activity against Staphylococcus epidermidis; method in brief: as §1
# [5] = system: Streptococcus pyogenes; experiment: Antibacterial activity against Streptococcus pyogenes; method in brief: as §1
# [6] = system: Staphylococcus aureus; experiment: Antibacterial activity against methicillin-susceptible Staphylococcus aureus; method in brief: as §1
# [7] = system: Staphylococcus aureus; experiment: Antibacterial activity against methicillin-resistant Staphylococcus aureus
# Method in brief: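 Clinical isolates (3 MRSA in a 43-strain panel). Broth microdilution per CLSI, serial 2-fold dilutions in Mueller-Hinton broth, inoculum 5 × 10⁵ CFU/mL, 35 °C for 16-20 h. MIC = lowest concentration with no visible turbidity; reported as MIC range, MIC₅₀ and MIC₉₀ across isolates.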
SMILES,MIC50 [1],MIC90 [1],MIC50 [2],MIC90 [2],MIC50 [3],MIC90 [3],MIC50 [4],MIC90 [4],MIC50 [5],MIC90 [5],MIC50 [6],MIC90 [6],MIC50 [7],MIC90 [7]
CCOC(=O)/C=C1\NC(=O)[C@@H]1[C@@H](C)OC(=O)c1cc(OC)c(OC)c(OC)c1,> 128 µg/mL,> 128 µg/mL,128 µg/mL,128 µg/mL,128 µg/mL,> 128 µg/mL,128 µg/mL,> 128 µg/mL,128 µg/mL,> 128 µg/mL,> 128 µg/mL,> 128 µg/mL,,
CCOC(=O)/C=C1\NC(=O)[C@@H]1[C@@H](C)OC(=O)c1ccc(O)cc1,> 128 µg/mL,> 128 µg/mL,128 µg/mL,128 µg/mL,,,8 µg/mL,> 128 µg/mL,128 µg/mL,> 128 µg/mL,> 128 µg/mL,> 128 µg/mL,,
COc1cc(C(=O)O[C@H](C)[C@H]2C(=O)N/C2=C\C(=O)O)cc(OC)c1OC,> 128 µg/mL,> 128 µg/mL,128 µg/mL,128 µg/mL,128 µg/mL,128 µg/mL,> 128 µg/mL,> 128 µg/mL,> 128 µg/mL,> 128 µg/mL,> 128 µg/mL,> 128 µg/mL,,
C[C@@H](O[Si](C)(C)C(C)(C)C)[C@H]1C(=O)N/C1=C\C(=O)OCc1ccccc1,> 128 µg/mL,> 128 µg/mL,128 µg/mL,128 µg/mL,128 µg/mL,> 128 µg/mL,> 128 µg/mL,> 128 µg/mL,128 µg/mL,> 128 µg/mL,> 128 µg/mL,> 128 µg/mL,,
COc1cc(C(=O)O[C@H](C)[C@H]2C(=O)N/C2=C\C(=O)O)cc(OC)c1O,> 128 µg/mL,> 128 µg/mL,128 µg/mL,128 µg/mL,128 µg/mL,128 µg/mL,> 128 µg/mL,> 128 µg/mL,> 128 µg/mL,> 128 µg/mL,> 128 µg/mL,> 128 µg/mL,,
C[C@@H](O[Si](C)(C)C(C)(C)C)[C@H]1C(=O)N/C1=C\C(=O)OCc1cc(O)cc(O)c1,128 µg/mL,128 µg/mL,32 µg/mL,32 µg/mL,,,128 µg/mL,> 128 µg/mL,32 µg/mL,32 µg/mL,64 µg/mL,64 µg/mL,64 µg/mL,128 µg/mL
C[C@@H](O[Si](C)(C)C(C)(C)C)[C@H]1C(=O)N/C1=C\C(=O)OCc1cc(C(F)(F)F)cc(C(F)(F)F)c1,> 128 µg/mL,> 128 µg/mL,128 µg/mL,> 128 µg/mL,> 128 µg/mL,> 128 µg/mL,> 128 µg/mL,> 128 µg/mL,128 µg/mL,> 128 µg/mL,> 128 µg/mL,> 128 µg/mL,,
CCOC(=O)C[C@H]1NC(=O)[C@@H]1[C@@H](C)O[Si](C)(C)C(C)(C)C,> 128 µg/mL,> 128 µg/mL,> 128 µg/mL,> 128 µg/mL,128 µg/mL,> 128 µg/mL,> 128 µg/mL,> 128 µg/mL,> 128 µg/mL,> 128 µg/mL,> 128 µg/mL,> 128 µg/mL,,
CCOC(=O)/C=C1\NC(=O)[C@@H]1[C@@H](C)OC(=O)c1cc(OCc2ccccc2)c(O)c(OCc2ccccc2)c1,> 128 µg/mL,> 128 µg/mL,> 128 µg/mL,> 128 µg/mL,128 µg/mL,128 µg/mL,> 128 µg/mL,> 128 µg/mL,> 128 µg/mL,> 128 µg/mL,> 128 µg/mL,> 128 µg/mL,,
COc1cc(C(=O)O[C@H](C)[C@H]2C(=O)N/C2=C\C(=O)OCc2ccccc2)cc(OC)c1OC,128 µg/mL,> 128 µg/mL,> 128 µg/mL,> 128 µg/mL,> 128 µg/mL,> 128 µg/mL,4 µg/mL,16 µg/mL,128 µg/mL,> 128 µg/mL,8 µg/mL,16 µg/mL,128 µg/mL,128 µg/mL
C[C@@H](O[Si](C)(C)C(C)(C)C)[C@H]1C(=O)N/C1=C\C(=O)N[C@@H](Cc1ccc(O)cc1)C(=O)OC(C)(C)C,> 128 µg/mL,> 128 µg/mL,> 128 µg/mL,> 128 µg/mL,> 128 µg/mL,> 128 µg/mL,> 128 µg/mL,> 128 µg/mL,> 128 µg/mL,> 128 µg/mL,> 128 µg/mL,> 128 µg/mL,,
